This is an account of results in ChEMBL document CHEMBL1122682, “Synthesis of potent heptapeptide analogues of cholecystokinin” (1984).

*1 amine or outer side, *2 acyl side, *3 side chain or, on linkers, in order; H or OH if unused. Where a SMILES comes first, the peptide text is derived from it. [ ]: non-standard residue; d: D form. X1 = O=C([C@@H]1C[C@@H](OS(=O)(=O)O)CN1[*:1])[*:2]; Thr(SO3H) = C[C@@H](OS(=O)(=O)O)[C@H](N)C(=O)O; sY = N[C@@H](Cc1ccc(OS(=O)(=O)O)cc1)C(=O)O

Type in all cases: functional
Test [1] has as its system Mus musculus. The test is described as follows: Anticonvulsive activity against picrotoxin-induced (6 mg/kg sc) convulsions in mice, time of death. An outline of the steps:
(§1)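 Male CFLP mice (25–35 g), 10 per group. Peptides in physiological saline given ip at 0.8 μmol/kg (1 mg/kg for CCK-8) 10 min before picrotoxin 6 mg/kg sc. Latency to first tonic seizure and time of death recorded over 60 min; a score of 60 is given if neither occurs. Percentage prolongation of mean saline-control latency is expressed relative to CCK-8. Student's t test vs saline controls.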

Test [2] deals with Mus musculus. The test is described as follows: Anticonvulsive potency against picrotoxin induced (6 mg/kg sc) convulsions in mice, first tonic seizure. An outline of the steps:
as §1

The species named for another test is Oryctolagus cuniculus. Nature of the test: Compound was evaluated for cholecystokinin activity measured in isolated rabbit gallbladder strips (in vitro). An outline of the steps:
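Tension changes recorded with a force-displacement transducer. Dose-response curves were run for CCK-8 and each analogue, with five determinations per compound. ED50 and maximal response came from direct observation and a Dowd-Riggs linear transformation. Activity is relative to CCK-8 (100%), reported as mean ± SEM.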

In the next test the test system is Rattus norvegicus. Nature of the test: Compound was evaluated for (in vivo) gastrin like activity measured on perfused rat stomach after intravenous administration. An outline of the steps:
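Male Wistar rats (~250 g), perfused stomach; peptides given iv in physiological saline at 10, 20, 40, 80, 160 and 320 ng; secreted HCl measured by conductometric titration. Pentagastrin standard at 10–80 ng, taken as 100%. Relative potency expressed as a percentage; 10 animals per compound; detection limit 1–2% of pentagastrin.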

`CSCC[C@H](NC(=O)[C@H](Cc1ccc(OS(=O)(=O)[O-])cc1)NC(C)=O)C(=O)NCC(=O)N[C@H](Cc1c[nH]c2ccccc12)C(=O)N[C@@H](CCSC)C(=O)N[C@@H](CC(=O)O)C(=O)N[C@@H](Cc1ccccc1)C(N)=O.[Na+]`: the Activity in the test on Mus musculus [1] is reported as 45%; in the test with Mus musculus [2], 65%; in the test filed under Oryctolagus cuniculus, 0.7%; in the test with Rattus norvegicus, 0%.

On to `CSCC[C@H](NC(=O)[C@H](Cc1c[nH]c2ccccc12)NC(=O)[C@@H](C)NC(=O)[C@H](CCSC)NC(=O)[C@H](Cc1ccc(OS(=O)(=O)[O-])cc1)NC(C)=O)C(=O)N[C@@H](CC(=O)O)C(=O)N[C@@H](Cc1ccccc1)C(N)=O.[Na+]`, for which the Activity in the test on Mus musculus [1] was 115%; in the test on Mus musculus [2], 100%; in the test filed under Oryctolagus cuniculus it was 40%; in the test with Rattus norvegicus, 0%.

Consider `CSCC[C@H](NC(=O)[C@H](Cc1ccc(O)cc1)NC(C)=O)C(=O)NCC(=O)N[C@@H](Cc1c[nH]c2ccccc12)C(=O)N[C@@H](CCSC)C(=O)N[C@@H](COS(=O)(=O)[O-])C(=O)N[C@@H](Cc1ccccc1)C(N)=O.[Na+]`, for which the results for the Activity in the test listed under Oryctolagus cuniculus and with Rattus norvegicus were 0.3% and 40%, respectively.

With `CSCC[C@H](NC(=O)[C@H](Cc1ccc(OS(=O)(=O)[O-])cc1)NC(C)=O)C(=O)NCC(=O)N[C@@H](Cc1c[nH]c2ccccc12)C(=O)N[C@@H](CCSC)C(=O)N[C@@H](COS(=O)(=O)[O-])C(=O)N[C@@H](Cc1ccccc1)C(N)=O.[Na+].[Na+]`, the Activity is on record as 121% in the test with Mus musculus [1], 66% in the test on Mus musculus [2], 190% in the test filed under Oryctolagus cuniculus and 0% in the test on Rattus norvegicus.

As to `CSCC[C@H](NC(=O)[C@H](Cc1ccc(OS(=O)(=O)[O-])cc1)NC(C)=O)C(=O)NCC(=O)N[C@@H](Cc1c[nH]c2ccccc12)C(=O)N[C@H](CCSC)C(=O)N[C@@H](CC(=O)O)C(=O)N[C@@H](Cc1ccccc1)C(N)=O.[Na+]`, the Activity is recorded as 0% in the test with Mus musculus [1], 21% in the test on Mus musculus [2], 0.6% in the test listed under Oryctolagus cuniculus and 0% in the test with Rattus norvegicus.

For the compound `CSCC[C@H](NC(=O)[C@H](Cc1ccc(O)cc1)NC(C)=O)C(=O)NCC(=O)N[C@@H](Cc1c[nH]c2ccccc12)C(=O)N[C@@H](CCSC)C(=O)N[C@H](C(=O)N[C@@H](Cc1ccccc1)C(N)=O)[C@@H](C)OS(=O)(=O)[O-].[Na+]` (Ac-YMGWM[Thr(SO3H)]F-NH2), the Activity in the test filed under Oryctolagus cuniculus is given as 0.2%; with Rattus norvegicus, 25%.

On to `CSCC[C@H](NC(=O)[C@H](Cc1ccc(O)cc1)NC(C)=O)C(=O)NCC(=O)N[C@@H](Cc1c[nH]c2ccccc12)C(=O)N[C@@H](CCSC)C(=O)N1C[C@H](OS(=O)(=O)[O-])C[C@H]1C(=O)N[C@@H](Cc1ccccc1)C(N)=O.[Na+]` (Ac-YMGWM[X1]F-NH2), for which the Activity was determined as 0.3% in the test filed under Oryctolagus cuniculus and 0% with Rattus norvegicus.

Regarding `CSCC[C@H](NC(=O)[C@H](Cc1ccc(OS(=O)(=O)[O-])cc1)NC(C)=O)C(=O)NCC(=O)N[C@@H](Cc1c[nH]c2ccccc12)C(=O)N[C@@H](CCSC)C(=O)N[C@H](C(=O)N[C@@H](Cc1ccccc1)C(N)=O)[C@@H](C)OS(=O)(=O)[O-].[Na+].[Na+]` (Ac-[sY]MGWM[Thr(SO3H)]F-NH2), the Activity with Mus musculus [1] was 115%; with Mus musculus [2], 146%; in the test listed under Oryctolagus cuniculus, 166%; in the test with Rattus norvegicus, 0%.

`CSCC[C@H](NC(=O)[C@H](Cc1ccc(OS(=O)(=O)[O-])cc1)NC(C)=O)C(=O)NCC(=O)N[C@@H](Cc1c[nH]c2ccccc12)C(=O)N[C@@H](CCSC)C(=O)N1C[C@H](OS(=O)(=O)[O-])C[C@H]1C(=O)N[C@@H](Cc1ccccc1)C(N)=O.[Na+].[Na+]` (Ac-[sY]MGWM[X1]F-NH2): the Activity was 121% in the test on Mus musculus [1], 79% with Mus musculus [2], 300% in the test listed under Oryctolagus cuniculus and 0% in the test on Rattus norvegicus.

Regarding `CSCC[C@H](NC(=O)[C@H](Cc1ccc(OS(=O)(=O)O)cc1)NC(=O)[C@@H](N)CC(=O)O)C(=O)NCC(=O)N[C@@H](Cc1c[nH]c2ccccc12)C(=O)N[C@@H](CCSC)C(=O)N[C@@H](CC(=O)O)C(=O)N[C@@H](Cc1ccccc1)C(N)=O` [SINCALIDE], the Activity with Mus musculus [1] is 100%; in the test on Mus musculus [2], 100%; in the test listed under Oryctolagus cuniculus it was 100%; with Rattus norvegicus, 0%.

Consider H-GWMDF-NH2, for which the Activity with Mus musculus [1] was 38%; in the test on Mus musculus [2], 62%; in the test filed under Oryctolagus cuniculus it was 0%; in the test on Rattus norvegicus it was 100%.
